Data on 25 compounds can be found in ChEMBL document CHEMBL1833898, “Dual pro-drugs of 2'-C-methyl guanosine monophosphate as potent and selective inhibitors of hepatitis C virus” (Bioorg Med Chem Lett, 2011).

Series [1] can be described thus: Cytotoxicity against human HuH7 cells. Type of series: cell-based, Huh-7.
The test system of series [2] is Hepatitis C virus. Briefly: Antiviral activity against Hepatitis C virus subtype 1b replicon in human HuH7 cells after 48 hrs by subgenomic replicon assay. Type of series: functional, organism-based, Hepacivirus hominis. As to conditions: genotype 1b, Huh-7, 48 h. (In antiviral work, replicon cells carry a viral genome segment that copies itself.)
The test system of series [3] is Hepatitis C virus. The series is described as follows: Antiviral activity against Hepatitis C virus subtype 1b replicon in by replicon assay in presence of adenosine deaminase inhibitor pentostatin. Format: functional, organism-based. As to conditions: Hepacivirus hominis; genotype 1b. In outline: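 Genotype 1b replicon in HUH7 cells, 48 h compound exposure, run with and without the adenosine/adenylate deaminase inhibitor pentostatin.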

Series [4] can be described thus: Prodrug conversion of the compound after 24 hrs using UV spectroscopic analysis in presence of adenosine deaminase. Type of series: ADME. The procedure, abridged: (§1)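 Nucleoside at 44 μM (1 ml, phosphate buffer pH 7.4) with 30 μL adenosine deaminase solution. UV spectra taken at 1 min intervals for 30 min. Conversion judged by the spectrum matching 2'-C-methylguanosine. Reaction followed up to 24 h.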

A short description of series [5]: Prodrug conversion of the compound using UV spectroscopic analysis in presence of adenosine deaminase. Format: ADME. The procedure, abridged:
as §1

A further series concerns Huh-7. The series is described as follows: Prodrug stability in human HuH7 cell lysates assessed as monophosphate formation at pH 7.6 after every 1 hr for 11 hrs by NMR assay. Format: ADME, cell-based, Lysate. As to conditions: huh-7, pH 7.6, 11 h. The procedure, abridged: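 HuH7 cell lysate (10^7 cells) in acetone-d6 and Trizma buffer pH 7.6 at 37 °C. 31P NMR taken every 1 h for 11 h. Monophosphate identified by a signal at the shift of an authentic monophosphate.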

Series [6] in a line: Stability of the compound assessed as half life by NMR analysis in presence of carboxypeptidase Y. Format: ADME. The procedure, abridged: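 Incubation with carboxypeptidase Y in acetone-d6 and Trizma buffer pH 7.6. 31P NMR spectra taken every 7 min over 14 h to follow loss of starting material and intermediate formation.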

The structures appear in SMILES notation. Calls of active or inactive are those of the source. No cut-off for these calls is given here.

As usually defined, the CC50 is the concentration that lowers cell viability or growth by half. Read a low CC50 as harm at low concentration. For orientation: EC50 means the midpoint of the concentration-response curve. The low end stands for a more potent agent, the high end for a less potent agent. As usually defined, the EC90 is the concentration needed for an effect of 90%. Lower therefore signals an effect from little substance. Regarding `C[C@H](NP(=O)(OC[C@H]1O[C@@H](n2cnc3c(NCc4ccccc4)nc(N)nc32)[C@](C)(O)[C@@H]1O)Oc1cccc2ccccc12)C(=O)OCC(C)(C)C` (stereo not given in full), the midpoint of cytotoxicity in series [1], the CC50, lay at 15 µM. In the series on Hepatitis C virus [2], this compound came in with an EC50 of 0.79 µM and an EC90 of 2.7 µM. Further, in the series with Hepatitis C virus [3], the result was inactive.

`CC(C)Oc1nc(N)nc2c1ncn2[C@@H]1O[C@H](COP(=O)(N[C@@H](C)C(=O)OCC(C)(C)C)Oc2cccc3ccccc23)[C@@H](O)[C@@]1(C)O` (stereo not given in full): in series [1], the CC50 was found to be 11 µM. For the same compound, in the series on Hepatitis C virus [2], a half-maximal effect (EC50) was put at 0.023 µM and the EC90 was determined as 0.065 µM. Moreover, the result in the series with Hepatitis C virus [3] was inactive.

For `CNc1nc(N)nc2c1ncn2[C@@H]1O[C@H](CO)[C@@H](O)[C@@]1(C)O`, the CC50 in series [1] is above 100 µM. The compound further showed an EC50 in the series with Hepatitis C virus [2] of 13 µM. For the same compound, the Drug metabolism entry in series [4] is recorded as “Not Active”.

`COCCCOc1nc(N)nc2c1ncn2[C@@H]1O[C@H](CO)[C@@H](O)[C@@]1(C)O` yielded a CC50 in series [1] above 100 µM. For the same compound, in the series with Hepatitis C virus [2], the EC50 amounted to 12 µM.

As to `CCOc1nc(N)nc2c1ncn2[C@@H]1O[C@H](COP(=O)(N[C@H](C(=O)OCC(C)(C)C)C(C)C)Oc2cccc3ccccc23)[C@@H](O)[C@@]1(C)O` (stereo not given in full), it took 24 µM to reach half-maximal cytotoxicity in series [1] (CC50). Moreover, in the series on Hepatitis C virus [2], a half-maximal response (EC50) required 0.17 µM. For the same compound, in the series on Hepatitis C virus [3], the result was inactive.

For the compound `CCOc1nc(N)nc2c1ncn2[C@@H]1O[C@H](COP(=O)(N[C@@H](C)C(=O)OCC(C)(C)C)Oc2cccc3ccccc23)[C@@H](O)[C@@]1(C)O` (stereo not given in full), the CC50 in series [1] is 10 µM. In the series on Hepatitis C virus [2], this compound returned an EC50 of 0.008 µM and an EC90 of 0.032 µM. Besides, the outcome in the series on Hepatitis C virus [3] was inactive.

As to `C[C@@]1(O)[C@H](O)[C@@H](CO)O[C@H]1N1C=NC2C(=O)NC(N)=NC21` (stereo not given in full), the Drug metabolism result in series [5] is “Active”.

Compound `C[C@H](NP(=O)(OC[C@H]1O[C@@H](n2cnc3c(Cl)nc(N)nc32)[C@](C)(O)[C@@H]1O)Oc1cccc2ccccc12)C(=O)OCC(C)(C)C` (stereo not given in full) came in with a CC50 in series [1] of 16 µM. For the same compound, in the series on Hepatitis C virus [2], a half-maximal effect (EC50) was put at 0.012 µM and the EC90 is 0.028 µM. The outcome in the series on Hepatitis C virus [3] was inactive.

As to `COc1nc(N)nc2c1ncn2[C@@H]1O[C@H](CO)[C@@H](O)[C@@]1(C)O` [BETA-2'-C-METHYL-6-O-METHYL GUANOSINE], the CC50 in series [1] was above 100 µM. It took 4.6 µM to reach a half-maximal effect in the series with Hepatitis C virus [2] (EC50).

In series [1], `COCCCOc1nc(N)nc2c1ncn2[C@@H]1O[C@H](COP(=O)(N[C@@H](C)C(=O)OCC(C)(C)C)Oc2cccc3ccccc23)[C@@H](O)[C@@]1(C)O` (stereo not given in full) had a CC50 of 31 µM. Further, in the series on Hepatitis C virus [2], the EC50 amounted to 0.043 µM and the EC90 turned out to be 0.12 µM. In addition, the result in the series with Hepatitis C virus [3] was inactive.

In series [1], `CCOc1nc(N)nc2c1ncn2[C@@H]1O[C@H](COP(=O)(N[C@@H](C)C(=O)OCc2ccc(F)cc2F)Oc2cccc3ccccc23)[C@@H](O)[C@@]1(C)O` (stereo not given in full) had a CC50 of 17 µM. Besides, a half-maximal effect with Hepatitis C virus [2] (EC50) was put at 0.034 µM. Also, the result in the series with Hepatitis C virus [3] was inactive.

For `CSc1nc(N)nc2c1ncn2[C@@H]1O[C@H](COP(=O)(N[C@@H](C)C(=O)OCC(C)(C)C)Oc2cccc3ccccc23)[C@@H](O)[C@@]1(C)O` (stereo not given in full), the midpoint of cytotoxicity in series [1], the CC50, lay at 41 µM. Moreover, in the series with Hepatitis C virus [2], a half-maximal response (EC50) required 0.037 µM and the EC90 turned out to be 0.16 µM. Also, the outcome with Hepatitis C virus [3] was inactive.

Consider `CCOc1nc(N)nc2c1ncn2[C@@H]1O[C@H](COP(=O)(N[C@@H](C)C(=O)OCc2ccccc2)Oc2cccc3ccccc23)[C@@H](O)[C@@]1(C)O` (stereo not given in full), for which the midpoint of cytotoxicity in series [1], the CC50, lay at 11 µM. Moreover, in the series with Hepatitis C virus [2], a half-maximal response (EC50) required 0.04 µM. The result in the series with Hepatitis C virus [3] was inactive.

The compound `C[C@H](NP(=O)(OC[C@H]1O[C@@H](n2cnc3c(NCCc4ccccc4)nc(N)nc32)[C@](C)(O)[C@@H]1O)Oc1cccc2ccccc12)C(=O)OCC(C)(C)C` (stereo not given in full) came in with a CC50 in series [1] of 42 µM. In addition, in the series on Hepatitis C virus [2], the EC50 stood at 0.27 µM and the EC90 came out at 1.3 µM. In addition, in the series with Hepatitis C virus [3], the result was inactive.

Regarding `CCOc1nc(N)nc2c1ncn2[C@@H]1O[C@H](COP(=O)(N[C@@H](C)C(=O)O[C@@H](C)c2ccccc2)Oc2cccc3ccccc23)[C@@H](O)[C@@]1(C)O` (stereo not given in full), in the series with Huh-7, the Drug metabolism entry was “Active”. In series [1], this compound registered a CC50 of 12 µM. In addition, the EC50 in the series on Hepatitis C virus [2] turned out to be 0.085 µM. Further, in the series with Hepatitis C virus [3], the result was inactive.

As to `CCOc1nc(N)nc2c1ncn2[C@@H]1O[C@H](CO)[C@@H](O)[C@@]1(C)O`, in series [5], the Drug metabolism entry was “Active”. For the same compound, in series [1], the CC50 is above 100 µM. In addition, the response in the series on Hepatitis C virus [2] was half-maximal at 8.8 µM (EC50).

Take `CC(C)Oc1nc(N)nc2c1ncn2[C@@H]1O[C@H](CO)[C@@H](O)[C@@]1(C)O`: the CC50 in series [1] is above 100 µM. Also, the EC50 in the series on Hepatitis C virus [2] is 9.3 µM.

`C[C@@]1(O)[C@H](O)[C@@H](CO)O[C@H]1n1cnc2c(NCc3ccccc3)nc(N)nc21` yielded an EC50 with Hepatitis C virus [2] of 30 µM.

Regarding `CNc1nc(N)nc2c1ncn2[C@@H]1O[C@H](COP(=O)(N[C@@H](C)C(=O)OCC(C)(C)C)Oc2cccc3ccccc23)[C@@H](O)[C@@]1(C)O` (stereo not given in full), it took 38 µM to reach half-maximal cytotoxicity in series [1] (CC50). In the series on Hepatitis C virus [2], this compound had an EC50 of 0.035 µM and an EC90 of 0.103 µM. In the series with Hepatitis C virus [3], the result was inactive.

For `COc1nc(N)nc2c1ncn2[C@@H]1O[C@H](COP(=O)(N[C@@H](C)C(=O)OCC(C)(C)C)Oc2cccc3ccccc23)[C@@H](O)[C@@]1(C)O` (stereo not given in full) [BMS-986094], the EC90 in the series on Hepatitis C virus [2] was found to be 0.038 µM. For the same compound, the result with Hepatitis C virus [3] was inactive.

Compound `C[C@@]1(O)[C@H](O)[C@@H](CO)O[C@H]1n1cnc2c(NCCc3ccccc3)nc(N)nc21` had a CC50 in series [1] above 100 µM. This compound registered an EC50 with Hepatitis C virus [2] of 24 µM.

Regarding `C[C@@]1(O)[C@H](O)[C@@H](CO)O[C@H]1n1cnc2c(Cl)nc(N)nc21`, the CC50 in series [1] was above 100 µM. For the same compound, the EC50 with Hepatitis C virus [2] is 8.5 µM.

In general, half-life refers to the time in which the quantity being followed falls by half. Regarding `CCOc1nc(N)nc2c1ncn2[C@@H]1O[C@H](COP(=O)(N[C@@H](C)C(=O)OC(C)C)Oc2cccc3ccccc23)[C@@H](O)[C@@]1(C)O` (stereo not given in full), the half-life in series [6] is 4 h. Besides, the CC50 in series [1] was 40 µM. Moreover, a half-maximal response in the series on Hepatitis C virus [2] (EC50) required 0.14 µM. Moreover, in the series on Hepatitis C virus [3], the outcome was inactive.

As to `CCOc1nc(N)nc2c1ncn2[C@@H]1O[C@H](COP(=O)(N[C@@H](C)C(=O)OC2CCCCO2)Oc2cccc3ccccc23)[C@@H](O)[C@@]1(C)O` (stereo not given in full), the CC50 in series [1] is 47 µM. This compound also registered an EC50 in the series with Hepatitis C virus [2] of 0.08 µM. In addition, the outcome with Hepatitis C virus [3] was inactive.

Take `CSc1nc(N)nc2c1ncn2[C@@H]1O[C@H](CO)[C@@H](O)[C@@]1(C)O`: the CC50 in series [1] was above 100 µM. In the series with Hepatitis C virus [2], this compound yielded an EC50 of 11 µM. Also, the Drug metabolism result in series [4] is given as “Not Active”.
